Source: PMC6736600 (Cell chemical biology, 2019)
Like-named read-outs stand apart in the source and are kept apart here.

How the values were obtained:
N119^3.35A CXCR4 = N119^3.35A CXCR4 (Homo sapiens, UniProt P61073, N119A); type: cell-based; conditions: for signal as % maximum of the WT signaling levels: N119^3.35A CAM, basal CAM activity roughly 47% of maximum WT response to CXCL12; for functional classification on the N119^3.35A CAM: dose-response without CXCL12, classification at 1 μM by one-way ANOVA vs DMSO
Sequence of N119^3.35A CXCR4 (P61073 whole entry N119A): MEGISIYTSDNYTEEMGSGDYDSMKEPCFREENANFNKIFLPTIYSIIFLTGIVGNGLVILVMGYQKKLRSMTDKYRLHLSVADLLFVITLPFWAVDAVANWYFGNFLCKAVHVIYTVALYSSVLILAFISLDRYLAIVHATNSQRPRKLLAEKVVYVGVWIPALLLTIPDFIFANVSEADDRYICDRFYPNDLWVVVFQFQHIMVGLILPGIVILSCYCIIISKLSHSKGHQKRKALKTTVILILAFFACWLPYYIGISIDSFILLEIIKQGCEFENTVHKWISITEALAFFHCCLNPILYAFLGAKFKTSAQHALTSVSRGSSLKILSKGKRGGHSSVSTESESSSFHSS

HIV-1 = conditions: read-out: HIV-1 IC50, cited from earlier work
N119^3.35A/S CXCR4 CAMs = conditions: ref Zhang et al., 2002; cited from earlier work
N119^3.35S CXCR4 CAM = conditions: ref Mona et al., 2016; cited from earlier work
human CXCR4 = human CXCR4 (Homo sapiens, UniProt P61073); conditions: CXCL12 binding IC50, WT CXCR4, 125I-CXCL12, HEK-293 membranes; ± SD
Sequence of human CXCR4 (P61073 whole entry): as the sequence (P61073 whole entry N119A) above, with A119N counted along it

[1] = Cytotoxicity, methylene blue, 72 hours; type: cell-based; conditions: human, CEM cells (acute lymphoblastic lymphoma)
HIV-1 IIIB = experiment: HIV-1 inhibition in TZM-bl reporter cells; type: cell-based; conditions: read-out: HIV-1 IC50, ± SD
How it was run: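 TZM-bl cells (HeLa-derived; CD4, CCR5, CXCR4; LTR-driven β-galactosidase and luciferase reporters), 5 × 10³ per well, grown 1–2 days at 37°C, 5% CO2. Serially diluted test compound applied 30 min before infection with HIV-1 IIIB at MOI of one. Reporter activity read per well; IC50 from ≥ three independent experiments, standard deviation given.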

[2] = Cytotoxicity, methylene blue, 72 hours; type: cell-based; conditions: human, TZM-bl cells

Structure (SMILES)	signal as % maximum of the WT signaling levels (N119^3.35A CXCR4)	functional classification on the N119^3.35A CAM (N119^3.35A CXCR4)	IC50 (HIV-1; ref Schols et al., 1997) [nM]	functional classification on N119^3.35A/S CAMs (N119^3.35A/S CXCR4 CAMs)	effect on N119^3.35A signaling levels vs DMSO (N119^3.35A CXCR4; 1 μM, p < 0.0001)	functional classification on the N119^3.35S CAM (N119^3.35S CXCR4 CAM)	IC50 (HIV-1; ref Thoma et al., 2008) [nM]	IC50 (human CXCR4) [nM]	CC50 at 72 h [1] [nM]	IC50 (HIV-1 IIIB) [nM]	CC50 at 72 h [2] [nM]
c1cc(CN2CCCNCCNCCCNCC2)ccc1CN1CCCNCCNCCCNCC1 [AMD3100]	~ 83%	partial agonism	4 to 10	partial agonist							
CC1(C)CN2C(CSC(=NC3CCCCC3)NC3CCCCC3)=CSC2=N1 [IT1t, N,N’-dicyclohexylcarbamimidothioic acid (5,6-dihydro-6,6-dimethylimidazo[2,1-b]thiazol-3-yl)methyl ester]	~ 25%	inverse agonism			significantly reduced signaling levels	inverse agonist	40				
Cl.c1nc2c(NCC3CCC(CNCCCNC4CCCCC4)CC3)nc(N3CCNCC3)nc2[nH]1 (stereo not shown) [Compound B7, N-Cyclohexyl-N’-{4-[(2-piperazin-1-yl-9H-purin-6-ylamino)-methyl]-cyclohexylmethyl}-propane-1,3-diamine hydrochloride salt]		neutral antagonists						28 ± 2.7	> 50000	2.4 ± 0.4	> 50000
Cl.c1nc2c(NCc3cn(CCCNCCCNC4CCCCC4)nn3)nc(N3CCNCC3)nc2[nH]1 [CX0298, N-Cyclohexyl-N’-(3-{4-[(2-piperazin-1-yl-9H-purin-6-ylamino)-methyl]-[1,2,3]triazol-1-yl}-propyl)-propane-1,3-diamine hydrochloride salt]		neutral antagonists						27.8 ± 1.9	> 50000	4.2 ± 0.3	> 50000
